In ChEMBL document CHEMBL4382237, “Design, Synthesis, and Biological Evaluation of 2-Nitroimidazopyrazin-one/-es with Antitubercular and Antiparasitic Activity” (J Med Chem, 2018):
Values after ≈ are worked out from the molar mass of the structure shown.

How the values were obtained:
Staphylococcus aureus = assay: Antibacterial activity against methicillin-resistant Staphylococcus aureus ATCC […] by broth microdilution assay; type: functional
physchem [1] = conditions: PBS, pH 7.4
physchem [2] = conditions: water
Pseudomonas aeruginosa = assay: Antibacterial activity against Pseudomonas aeruginosa ATCC 27853 by broth microdilution assay; type: functional
Method in brief: (§1)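 Broth microdilution run essentially per an earlier report. MIC taken as the lowest concentration with no visible growth. Replicates typically agreed within one 2-fold dilution. The median MIC is reported, with a range where the median fell between two tested concentrations.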

Klebsiella pneumoniae = assay: Antibacterial activity against Klebsiella pneumoniae 700603 by broth microdilution assay; type: functional; method in brief: as §1
[3] = system: Mycobacterium tuberculosis; assay: Antibacterial activity against non-replicating Mycobacterium tuberculosis H37Rv after 5 days under hypoxic condition by resazurin dye-based fluorescence assay; type: functional; conditions: 120 h
Method in brief: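 Same H37Rv inoculum (OD600 0.001, ~2 x 10^4 CFU/mL) in 7H9S with serially diluted compound. Plates held 5 days at 0.1% oxygen, then resazurin plus Tween-80 added.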

Cryptococcus neoformans = assay: Antifungal activity against Cryptococcus neoformans H99 ATCC […] broth microdilution assay; type: functional; conditions: var. grubii H99 ATCC 208821; method in brief: as §1
HEK293 = assay: Cytotoxicity against HEK293 cells after 24 hrs by resazurin dye-based fluorescence assay; type: cell-based; conditions: human, hek293, 24 h
Method in brief: (§2)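 HEK293 (3000/well) and HepG2 (5000/well) were grown 24 h in DMEM with 10% FBS at 37 °C, 5% CO2. Cells were then exposed 24 h to a dilution series up to 100 µM (0.5% DMSO). 5 µM resazurin was added for 2 h, read at ex 560/em 590. 1% Triton X-100 served as lysis control. CC50 was derived from the curves.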

Giardia intestinalis = assay: Antiparasitic activity against Giardia lamblia WB trophozoites after 24 to 48 hrs by CellTiter-Glo luminescent cell viability assay; conditions: Giardia duodenalis
Escherichia coli = assay: Antibacterial activity against Escherichia coli ATCC 25922 by broth microdilution assay; type: functional; method in brief: as §1
HepG2 = assay: Cytotoxicity against human HepG2 cells after 24 hrs by resazurin dye-based fluorescence assay; type: cell-based; conditions: hepg2, 24 h; method in brief: as §2
Candida albicans = assay: Antifungal activity against Candida albicans ATCC 90028 by broth microdilution assay; type: functional; method in brief: as §1
Acinetobacter baumannii = assay: Antibacterial activity against Acinetobacter baumannii ATCC 19606 by broth microdilution assay; type: functional; conditions: ATCC 19606 = CIP 70.34 = JCM 6841; method in brief: as §1
[4] = system: Mycobacterium tuberculosis; assay: Antibacterial activity against Mycobacterium tuberculosis H37Rv after 5 days under normoxic condition by resazurin dye-based fluorescence assay; type: functional, organism-based
Method in brief: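 H37Rv grown in 7H9/ADC/glycerol/Tyloxapol to mid-exponential phase, diluted to OD600 0.001 (~2 x 10^4 CFU/mL) in 7H9S with serially diluted compound. Incubated 5 days at 37 °C, then resazurin and Tween-80 added. Fluorescence (ex 530/em 590 nm) read after 24 h, normalised to no-drug and no-bacteria wells.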

[5] = system: Trypanosoma brucei brucei; assay: Antiparasitic activity against bloodstream form of Trypanosoma brucei brucei strain 427 after 48 hrs by resazurin dye-based assay; type: functional, organism-based; conditions: strain 427, 48 h
[6] = system: Trypanosoma brucei brucei; assay: Antiparasitic activity against bloodstream form of Trypanosoma brucei brucei strain 427 assessed as inhibition of parasitic growth at 40 uM after 48 hrs by resazurin dye-based assay relative to control; type: functional; conditions: strain 427, 48 h, read-out: GI
[7] = system: Mycobacterium tuberculosis; assay: Antibacterial activity against Mycobacterium tuberculosis H37Rv assessed as inhibition of bacterial growth at 32 ug/ml after 5 days under normoxic condition by resazurin dye-based fluorescence assay relative to control; type: functional; conditions: 120 h, read-out: GI
Entamoeba histolytica = assay: Antiparasitic activity against Entamoeba histolytica HM-1:IMSS trophozoites after 24 to 48 hrs by CellTiter-Glo luminescent cell viability assay; type: functional, organism-based
Method in brief: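 Axenic trophozoites were kept in TYI-S-33 with penicillin (100 U/mL) and streptomycin (100 µg/mL) and harvested in log phase. 5000 parasites per well were exposed to a final 8-point two-fold series of 0.39–50 µM, from 10 mM DMSO stocks. Plates were incubated 24–48 h at 37 °C under anaerobic conditions. ATP luminescence viability was read in triplicate. Percent inhibition is given at the highest concentration tested.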

Clostridioides difficile = assay: Antibacterial activity against Clostridium difficile 630 ATCC BAA-1382 by broth microdilution assay; type: functional; method in brief: as §1
[8] = Metabolic stability in CD-1 mouse liver microsomes assessed as parent compound remaining at 3 uM after 2 hrs by LC-MS/MS analysis
[9] = Metabolic stability in human liver microsomes assessed as parent compound remaining at 3 uM after 2 hrs by LC-MS/MS analysis
[10] = Metabolic stability in CD-1 mouse plasma assessed as parent compound remaining at 3 uM after 2 hrs by LC-MS/MS analysis
[11] = Metabolic stability in human plasma assessed as parent compound remaining at 3 uM after 2 hrs by LC-MS/MS analysis
[12] = Apparent permeability across basolateral to apical side in human Caco2 cells assessed as mean drug recovery at 2 uM after 2 hrs by lucifer yellow dye-based LC-MS/MS analysis; conditions: Caco-2
[13] = Apparent permeability across apical to basolateral side in human Caco2 cells assessed as mean drug recovery at 2 uM after 2 hrs by lucifer yellow dye-based LC-MS/MS analysis; conditions: caco-2, 2 h
[14] = Apparent permeability across basolateral to apical side in human Caco2 cells at 2 uM after 2 hrs by lucifer yellow dye-based LC-MS/MS analysis; conditions: caco-2, 2 h
[15] = Protein binding in human plasma at 5 uM after 30 mins by LC-MS/MS analysis based ultrafiltration method; conditions: 0.5 h
[16] = Apparent permeability across apical to basolateral side in human Caco2 cells at 2 uM after 2 hrs by lucifer yellow dye-based LC-MS/MS analysis; conditions: caco-2, 2 h

O=c1c2nc([N+](=O)[O-])cn2ccn1Cc1ccccn1
MIC (Staphylococcus aureus): > 32 mg/L | solubility kinetic at 24 h, 200 µM (physchem [1]): 184 µM (≈ 49.9 µg/mL) | solubility kinetic at 24 h, 200 µM (physchem [2]): 176 µM (≈ 47.7 µg/mL) | MIC (Pseudomonas aeruginosa): > 32 mg/L | MIC (Klebsiella pneumoniae): > 32 mg/L | MIC [3]: > 32 mg/L | MIC (Cryptococcus neoformans): > 32 mg/L | CC50 (HEK293): > 100 µM | IC50 (Giardia intestinalis): 14 µM | IC50 (Giardia intestinalis; read-out: pIC50 (converted)): 15.8 µM | MIC (Escherichia coli): > 32 mg/L | CC50 (HepG2): > 100 µM | MIC (Candida albicans): > 32 mg/L | MIC (Acinetobacter baumannii): > 32 mg/L | MIC [4]: >32 mg/L | IC50 ([5]; read-out: IC50): 9.7 µM | IC50 ([5]; read-out: pIC50 (converted)): 10 µM

O=c1c2nc([N+](=O)[O-])cn2ccn1CCc1ccc(OC(F)(F)F)cc1
inhibition of growth at 40 µM [6]: 44% | MIC (Staphylococcus aureus): > 32 mg/L | MIC (Pseudomonas aeruginosa): > 32 mg/L | MIC (Klebsiella pneumoniae): > 32 mg/L | MIC [3]: > 32 mg/L | MIC (Cryptococcus neoformans): > 32 mg/L | CC50 (HEK293): > 100 µM | inhibition of growth at 32 µg/mL [7]: 70% | IC50 (Giardia intestinalis): 1.6 µM | IC50 (Giardia intestinalis; read-out: pIC50 (converted)): 1.58 µM | MIC (Escherichia coli): > 32 mg/L | CC50 (HepG2): > 100 µM | MIC (Candida albicans): > 32 mg/L | MIC (Acinetobacter baumannii): > 32 mg/L | IC50 ([4]; Mycobacterium tuberculosis, H37Rv, 120 h): 8 µM

O=C(NCc1ccc(OC(F)(F)F)cc1)c1ncc([N+](=O)[O-])[nH]1
MIC [3]: > 32 mg/L | inhibition of growth at 32 µg/mL [7]: 60 to 75% | IC50 (Giardia intestinalis): 0.2 to 0.5 µM | IC50 (Entamoeba histolytica; read-out: IC50): 2.2 to 4.5 µM | MIC [4]: >32 mg/L | MIC (Clostridioides difficile): 4 to 16 mg/L (≈ 12.1 to 48.5 µM)

O=C(NO)c1nc([N+](=O)[O-])cn1Cc1ccc(OC(F)(F)F)cc1
MIC [3]: > 32 mg/L | inhibition of growth at 32 µg/mL [7]: 60 to 75% | IC50 (Giardia intestinalis): 2.7 to 7.5 µM | IC50 (Entamoeba histolytica; read-out: IC50): 10 to 45 µM | MIC [4]: >32 mg/L | MIC (Clostridioides difficile): 16 to 64 mg/L (≈ 46.2 to 185 µM)

Cc1ccc(Cn2ccn3cc([N+](=O)[O-])nc3c2=O)cc1
MIC (Staphylococcus aureus): > 32 mg/L | Stability [8]: 96% | Stability [9]: 97% | MIC (Pseudomonas aeruginosa): > 32 mg/L | MIC (Klebsiella pneumoniae): > 32 mg/L | MIC (Cryptococcus neoformans): > 32 mg/L | IC50 (Giardia intestinalis): 3.4 µM | IC50 (Giardia intestinalis; read-out: pIC50 (converted)): 3.16 µM | IC50 (Entamoeba histolytica; read-out: IC50): > 50 µM | MIC (Escherichia coli): > 32 mg/L | Stability [10]: > 99% | MIC (Candida albicans): > 32 mg/L | MIC (Acinetobacter baumannii): > 32 mg/L | MIC (Clostridioides difficile): > 64 mg/L | Stability [11]: > 99%

O=c1[nH]c(-c2ccccc2)cn2cc([N+](=O)[O-])nc12
solubility kinetic at 24 h, 200 µM (physchem [1]): 17 µM (≈ 4.36 µg/mL) | solubility kinetic at 24 h, 200 µM (physchem [2]): 27 µM (≈ 6.92 µg/mL) | MIC [3]: > 32 mg/L | IC50 (Giardia intestinalis): 10 µM | IC50 (Giardia intestinalis; read-out: pIC50 (converted)): 10 µM | IC50 (Entamoeba histolytica; read-out: IC50): > 25 µM | IC50 (Entamoeba histolytica; read-out: pIC50 (converted)): > 25.1 µM | MIC [4]: >32 mg/L | IC50 ([5]; read-out: IC50): 0.22 µM | IC50 ([5]; read-out: pIC50 (converted)): 0.2 µM

C[C@H]1O[C@@H](O[C@H]2[C@@H](O)C[C@H](O[C@H]3[C@@H](O)C[C@H](O[C@H]4CC[C@@]5(C)[C@H](CC[C@@H]6[C@@H]5C[C@@H](O)[C@]5(C)[C@@H](C7=CC(=O)OC7)CC[C@]65O)C4)O[C@@H]3C)O[C@@H]2C)C[C@H](O)[C@@H]1O [DIGOXIN]
recovery at 2 h, 2 µM [12]: 88% | Drug recovery [13]: < 72%

O=c1c2nc([N+](=O)[O-])cn2ccn1Cc1ccc(OC(F)(F)F)cc1
Stability [8]: > 99% | Papp [14]: 220 nm/s | Stability [9]: > 99% | PPB [15]: 98% | recovery at 2 h, 2 µM [12]: 97% | Drug recovery [13]: 83% | Papp [16]: 250 nm/s | Stability [10]: > 99% | MIC (Clostridioides difficile): > 64 mg/L | Stability [11]: > 99%

CC(c1ccc(F)cc1)n1ccn2cc([N+](=O)[O-])nc2c1=O (stereo not given)
inhibition of growth at 40 µM [6]: 94% | MIC (Staphylococcus aureus): > 32 mg/L | MIC (Pseudomonas aeruginosa): > 32 mg/L | MIC (Klebsiella pneumoniae): > 32 mg/L | MIC [3]: 4 to 6.3 mg/L (≈ 13.2 to 20.8 µM) | MIC (Cryptococcus neoformans): > 32 mg/L | CC50 (HEK293): > 100 µM | IC50 (Giardia intestinalis): 2.1 µM | IC50 (Giardia intestinalis; read-out: pIC50 (converted)): 2 µM | MIC (Escherichia coli): > 32 mg/L | CC50 (HepG2): > 100 µM | MIC (Candida albicans): > 32 mg/L | MIC (Acinetobacter baumannii): > 32 mg/L | MIC [4]: 0.5 mg/L (≈ 1.65 µM)
